Reference: article PMC12297526 (Communications Chemistry, 2025)
Where two headings read alike, the source gives them in different places. Blank lines part the entries; values can stand above or below the compound they belong to.

Tests used:
[1] = 0.1 M KCl; ref 4 (supplement), 15; cited from earlier work
[2] = cited from earlier work; for pMn: 11 (supplement), 8, 17, 18, 34
Zn = format: physicochemical; details: pH = 6.0, 25 mM Zn(II), 37 °C, 1 mM complex; mean ± SD, n = 3
normal BALB/c mice = test: In vivo T1-weighted MRI of normal mice, 3.0 T clinical scanner; details: intravenous, 0.05 mmol kg^−1
Procedure, shortened: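 Male BALB/c mice (25 ± 3 g) anaesthetised with avertin (0.6 mL per 20 g) and imaged in a mouse coil at 3.0 T. Coronal and transverse T1-weighted baseline scans taken, then complex given i.v. in PBS pH 7.4 at 0.05 mmol kg−1 and scanning continued ~30 min. Relative enhancement = (SIpost – SIpre)/SIpre × 100% from ROIs on liver and kidney.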

[3] = pH-potentiometric titration, thermodynamic stability constants of Mn; format: physicochemical; details: for log KMnL: I = 0.1 M KCl, 25 °C, mean ± SD, n = 3
Procedure, shortened: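 Ligand and Mn(II) (1.05:1 molar) in 0.1 M KCl titrated with 0.5 M NaOH from pH 1.7 to 12.0 at 25 °C under nitrogen. MnCl2 stock held at pH 6 and calibrated by ICP-MS. Data fitted for stability constants and speciation; titrations in triplicate. pMn calculated at pH 7.4.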

Solubility in pure water = format: physicochemical; details: 25 °C
[4] = log P estimation by UPLC retention time; format: physicochemical; details: estimated from UPLC retention time with calibration standards
Procedure, shortened: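 Complexes and standards (DMSO, DMF, pyridine, phenol, nitrobenzene) run on reversed-phase UPLC. C18, 2.5 μm, 2.1 × 100 mm column; 10 mM ammonium acetate/ACN gradient at 0.4 mL min−1. Calibration of log TR against known log P for the standards; complex log P read from its retention time.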

[5] = 20 MHz, 298 K; cited from earlier work
[6] = pH 7.4, 25 °C, [Cu(II)] = 10^-5 M; cited from earlier work
[7] = complexes with heptadentate ligands

Compound: O=C(O)CN1CCNCCN(CC(=O)O)CCNCC1 [1,7-DO2A]
Σ log KiH [1]: 28.05

Compound: O=C(O)CN1CCNCCN(CC(=O)O)CCN(CC(=O)O)CC1 [DO3A]
log KMnL [2, 7]: 16.55

t1/2 (dissociation half-life) (Zn): 0.25 h
Compound: CCOc1ccc(C[C@@H](CN(CCN(CC(=O)[O-])CC(=O)[O-])CC(=O)[O-])N(CC(=O)[O-])CC(=O)[O-])cc1.[Gd+3].[Na+].[Na+] [Gd(EOB-DTPA)]

log KMnL [3]: 15.5
pMn ([3]; pH 7.4, [Mn(II)] = [L] = 10^−5 M): 7.20
Solubility (Solubility in pure water): 260 mg/mL
log P [4]: 0.57
Compound: O=C([O-])CN1CCNCCNCCN(CC(=O)[O-])CC1.[Mn+2] [Mn(1,4-DO2A)]
excretion route / organ preference seen by MRI (normal BALB/c mice): predominantly excreted through the renal route
log KMnL ([2]; introduction, Mn(1,4-DO2A) vs Mn(NOTA)): 16.1
^20r1 (relaxivity) [5]: 2.1 mM⁻¹ s⁻¹
half-life (t1/2) [6]: 48 h

log KMnL [3]: 14.7
log P [4]: 0.47
Compound: O=C([O-])CN1CCNCCN(CC(=O)[O-])CCNCC1.[Mn+2] [Mn(1,7-DO2A)]

Compound: O=C([O-])CN1CCNCCN(CC(=O)[O-])Cc2cccc(n2)C1.[Mn+2] [Mn(3,9-PC2A)]
pMn ([2]; 0.15 M NaCl): 8.64
log KMnL ([2]; 0.15 M NaCl, 11 (supplement), 17): 17.09
half-life (t1/2) [6]: 21 h

Compound: O=C(O)CN1CCN(CC(=O)O)Cc2cccc(n2)CN(CC(=O)O)CC1 [PCTA]
log KMnL [2, 7]: 16.83

Compound: Mn(EDTA)
pMn ([2]; 0.15 M NaCl): 7.83
half-life (t1/2) [6]: 0.08 h
